In ChEMBL document CHEMBL4028864 (J Med Chem, 2017):

Tests used:
[1] = system: HL-60; assay: Antiproliferative activity against human HL60 cells; type: functional, cell-based
[2] = system: PC-3; assay: cells; type: functional, cell-based; details: Homo sapiens, PC-3, 72 h
[3] = system: MCF7; assay: cells; type: functional, cell-based; details: Homo sapiens, MCF7, 72 h
[4] = target: T1, Protein deacetylase HDAC6 (Homo sapiens, UniProt Q9UBN7); assay: Inhibition of N-terminal GST tagged human HDAC6 (1 to 1215 residues) expressed in baculovirus infected insect cells using RHKKAc as substrate in presence of ATP
T1 sequence (Q9UBN7 whole entry): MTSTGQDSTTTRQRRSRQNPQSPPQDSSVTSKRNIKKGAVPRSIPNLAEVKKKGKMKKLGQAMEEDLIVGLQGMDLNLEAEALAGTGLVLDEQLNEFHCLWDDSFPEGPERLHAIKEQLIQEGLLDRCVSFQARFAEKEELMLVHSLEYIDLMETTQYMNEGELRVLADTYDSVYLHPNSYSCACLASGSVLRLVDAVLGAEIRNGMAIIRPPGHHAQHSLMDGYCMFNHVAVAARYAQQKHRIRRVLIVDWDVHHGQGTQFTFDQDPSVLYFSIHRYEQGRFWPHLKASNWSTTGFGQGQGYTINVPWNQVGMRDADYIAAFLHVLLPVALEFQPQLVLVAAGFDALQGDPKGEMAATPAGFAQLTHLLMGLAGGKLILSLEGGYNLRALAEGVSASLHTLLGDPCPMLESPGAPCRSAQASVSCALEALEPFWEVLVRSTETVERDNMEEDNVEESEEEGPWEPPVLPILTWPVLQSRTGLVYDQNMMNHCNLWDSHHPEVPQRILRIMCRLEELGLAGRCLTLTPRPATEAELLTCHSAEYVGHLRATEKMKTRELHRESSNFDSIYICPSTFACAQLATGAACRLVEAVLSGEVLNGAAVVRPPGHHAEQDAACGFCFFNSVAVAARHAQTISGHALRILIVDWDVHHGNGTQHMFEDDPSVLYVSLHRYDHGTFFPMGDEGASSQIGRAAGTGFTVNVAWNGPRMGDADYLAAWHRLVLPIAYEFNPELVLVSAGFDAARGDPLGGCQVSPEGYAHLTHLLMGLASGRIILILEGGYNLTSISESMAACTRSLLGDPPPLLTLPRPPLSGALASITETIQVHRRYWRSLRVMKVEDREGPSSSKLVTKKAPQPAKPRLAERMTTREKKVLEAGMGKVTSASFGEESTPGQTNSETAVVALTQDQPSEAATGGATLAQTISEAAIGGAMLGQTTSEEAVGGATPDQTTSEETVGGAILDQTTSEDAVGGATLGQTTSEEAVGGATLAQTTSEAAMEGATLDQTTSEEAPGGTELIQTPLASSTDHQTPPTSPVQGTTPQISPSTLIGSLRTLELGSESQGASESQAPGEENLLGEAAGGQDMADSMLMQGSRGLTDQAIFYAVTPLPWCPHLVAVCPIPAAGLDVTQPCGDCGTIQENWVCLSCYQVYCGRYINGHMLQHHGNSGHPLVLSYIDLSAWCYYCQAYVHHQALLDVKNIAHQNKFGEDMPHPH

[5] = system: Jurkat; assay: cells; type: functional, cell-based; details: Homo sapiens
[6] = system: HEL 92.1.7; assay: cells; type: functional, cell-based; details: Homo sapiens, HEL 92.1.7, 36 h
[7] = target: Histone deacetylase 1 (Homo sapiens, UniProt Q13547); assay: Inhibition of C-terminal FLAG His tagged full length human recombinant HDAC1 (1 to 482 residues) expressed in baculovirus infected sf21 cells using RHKKAc as substrate in presence of ATP
[8] = system: HCT-116; assay: Antiproliferative activity against human HCT116 cells after 72 hrs by MTT assay; type: functional, cell-based; details: HCT-116, 72 h
[9] = system: MDA-MB-231; assay: cells; type: functional, cell-based; details: Homo sapiens, MDA-MB-231, 72 h
[10] = target: T2, Tyrosine-protein kinase JAK2 (Homo sapiens, UniProt O60674); assay: Binding affinity to N-terminal His tagged human recombinant JAK2 (1014 to 1132 residues) expressed in Escherichia coli after 300 mins by LC/MS analysis; details: read-out: Kd(app)
Summary of the method: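 JAK2 in Tris/glycerol/urea storage buffer was exchanged into sodium phosphate/NaCl pH 7.5 and immobilized on periodate-oxidized diol silica (Schiff base, NaBH3CN, 116 h, 4 °C), then packed into a 35 × 0.5 mm column. Compounds were run at 10 μM final (50 μM for one analyte) in 20 mM ammonium acetate pH 6.8 at 20 μL/min. Detection was by SIM [M+H]+, with DMSO as void marker. Retention time was taken from the EIC peak apex, n = 3, with runs up to 300 min.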

[11] = target: T2, Tyrosine-protein kinase JAK2; assay: Inhibition of human JAK2 using poly[Glu:Tyr] as substrate in presence of [gamma-33P]-ATP
[12] = system: OPM-2; assay: Antiproliferative activity against human OPM2 cells assessed as cell viability at 10 uM after 48 hrs by CellTiter-Glo luminescent assay relative to control; type: functional
[13] = system: KMS-12-BM; assay: Antiproliferative activity against human KMS-12-BM cells assessed as cell viability at 10 uM after 48 hrs by CellTiter-Glo luminescent assay relative to control; type: functional
[14] = system: MV4-11; assay: Antiproliferative activity against human MV4-11 cells assessed as cell viability at 10 uM after 48 hrs by CellTiter-Glo luminescent assay relative to control; type: functional
[15] = system: MOLM-14; assay: Antiproliferative activity against human MOLM14 cells assessed as cell viability at 10 uM after 48 hrs by CellTiter-Glo luminescent assay relative to control; type: functional

T2 sequence (O60674 whole entry, the tested form may be a part): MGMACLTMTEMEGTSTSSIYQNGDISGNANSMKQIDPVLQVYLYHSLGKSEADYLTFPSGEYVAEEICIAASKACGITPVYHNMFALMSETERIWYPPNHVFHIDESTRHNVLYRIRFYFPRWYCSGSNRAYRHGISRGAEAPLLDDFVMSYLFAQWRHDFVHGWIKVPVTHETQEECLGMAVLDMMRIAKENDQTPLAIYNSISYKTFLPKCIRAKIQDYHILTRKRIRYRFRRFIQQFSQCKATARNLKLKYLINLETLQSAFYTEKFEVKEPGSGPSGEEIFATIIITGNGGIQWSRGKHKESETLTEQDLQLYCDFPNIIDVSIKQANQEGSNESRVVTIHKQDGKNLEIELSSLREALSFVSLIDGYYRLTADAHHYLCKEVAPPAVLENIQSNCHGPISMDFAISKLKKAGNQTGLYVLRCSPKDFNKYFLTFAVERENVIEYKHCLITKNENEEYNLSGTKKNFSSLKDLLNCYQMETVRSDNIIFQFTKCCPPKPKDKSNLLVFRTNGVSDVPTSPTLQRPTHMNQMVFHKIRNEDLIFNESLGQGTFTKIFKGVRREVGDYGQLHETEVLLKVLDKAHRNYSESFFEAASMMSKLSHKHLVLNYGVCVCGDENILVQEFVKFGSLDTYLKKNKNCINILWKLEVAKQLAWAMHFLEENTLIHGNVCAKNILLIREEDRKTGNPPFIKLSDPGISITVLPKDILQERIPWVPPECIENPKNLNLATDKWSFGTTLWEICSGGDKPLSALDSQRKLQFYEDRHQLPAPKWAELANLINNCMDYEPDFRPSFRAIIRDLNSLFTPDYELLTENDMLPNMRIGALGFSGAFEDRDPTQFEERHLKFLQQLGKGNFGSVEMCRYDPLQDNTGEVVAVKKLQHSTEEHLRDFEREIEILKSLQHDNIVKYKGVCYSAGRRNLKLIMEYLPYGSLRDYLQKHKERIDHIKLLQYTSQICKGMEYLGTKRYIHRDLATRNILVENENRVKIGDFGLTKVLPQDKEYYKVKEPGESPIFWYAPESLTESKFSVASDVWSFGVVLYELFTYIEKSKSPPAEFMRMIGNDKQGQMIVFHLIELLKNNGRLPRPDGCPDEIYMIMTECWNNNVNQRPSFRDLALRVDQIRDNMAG
Chain of Histone deacetylase 1 (Q13547 whole entry, the tested form may be a part): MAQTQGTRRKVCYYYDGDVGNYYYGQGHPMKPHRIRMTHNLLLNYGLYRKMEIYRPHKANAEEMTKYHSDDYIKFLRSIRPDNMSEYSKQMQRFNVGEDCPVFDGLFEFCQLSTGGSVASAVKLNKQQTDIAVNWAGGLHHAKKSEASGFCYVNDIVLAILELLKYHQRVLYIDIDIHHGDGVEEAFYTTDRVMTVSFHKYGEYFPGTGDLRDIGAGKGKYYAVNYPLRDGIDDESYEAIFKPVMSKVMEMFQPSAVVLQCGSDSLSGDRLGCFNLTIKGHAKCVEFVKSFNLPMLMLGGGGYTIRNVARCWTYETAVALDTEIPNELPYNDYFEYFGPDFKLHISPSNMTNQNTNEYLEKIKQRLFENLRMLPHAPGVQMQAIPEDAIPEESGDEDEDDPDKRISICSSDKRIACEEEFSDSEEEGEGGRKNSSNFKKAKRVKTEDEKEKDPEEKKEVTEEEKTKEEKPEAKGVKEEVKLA

IC50 [1] [µM]	IC50 [2] [µM]	IC50 [3] [µM]	IC50 [4] [µM]	IC50 [5] [µM]	IC50 [6] [µM]	IC50 [7] [µM]	IC50 [8] [µM]	IC50 [9] [µM]	Kd [10] [µM]	IC50 [11] [µM]	Compound	Activity [12] [%]	Activity [13] [%]	Activity [14] [%]	Activity [15] [%]
> 10	17	14.4	0.148	> 4	> 4	2.65	25.3	13.3	0.2	0.502	O=C(/C=C/c1ccc(NCCCn2cc(-c3ncnc4[nH]ccc34)cn2)cc1)NO	–	–	–	–
–	–	–	–	–	–	–	–	–	–	–	N#CC[C@H](C1CCCC1)n1cc(-c2ncnc3[nH]ccc23)cn1 [RUXOLITINIB]	74	59	52	73
